Data taken from ChEMBL document CHEMBL5661970 (Cancer Res, 2006).
Activity calls are given as the source filed them. No cut-off for these calls is given here.

Legend:
[1] = molecular target: Mitogen-activated protein kinase 3 (Homo sapiens, UniProt P27361); experiment: Inhibition of ERK1 phosphorylation in EGF-stimulated serum-starved human HUVEC cells by immunoblotting analysis; assay type: cell-based
[2] = system: PC-3; experiment: Antitumor activity against human PC-3 cells xenografted in gamma-irradiation induced RH-rnu/rnu athymic rat assessed as tumor growth inhibition at 1.0 mg/kg, po administered once daily for 2 weeks and measured on day 14 relative to control; assay type: functional; conditions: PC-3, light or radiation study, 336 h, read-out: TGI
[3] = system: A549; experiment: Antitumor activity against human A549 cells xenografted in F344/N Jcl-rnu athymic rat assessed as reduction in number of CD31-positive cells in viable regions of tumor at 0.2 mg/kg, po administered once daily for 7 days by immunofluorescence staining analysis relative to control; conditions: time 7 day
[4] = molecular target: Mitogen-activated protein kinase 1 (Homo sapiens, UniProt P28482); experiment: Inhibition of ERK2 phosphorylation in VEGF-stimulated serum-starved human HUVEC cells by immunoblotting analysis; assay type: cell-based
Procedure, shortened: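 HUVECs serum-starved, treated with inhibitor (DMSO stock diluted in medium), then stimulated with VEGF. Lysates run on SDS-PAGE and immunoblotted with anti-phospho-p44/42 MAPK antibody. Four independent experiments.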

[5] = system: Calu-6; experiment: Antitumor activity against human Calu-6 cells xenografted in RH-rnu/rnu athymic rat assessed as tumor growth inhibition at 0.2 mg/kg, po administered once daily for 6 to 21 days by DCE-MRI analysis; conditions: time 6-21 day
[6] = system: BXPC-3; experiment: Antitumor activity against human BXPC-3 cells xenografted in gamma-irradiation induced RH-rnu/rnu athymic rat assessed as tumor growth inhibition at 1.0 mg/kg, po administered once daily for 2 weeks and measured on day 13 relative to control; assay type: functional; conditions: BXPC-3, light or radiation study, 336 h, read-out: TGI
Procedure, shortened: (§1)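 Rats were γ-irradiated with 7 Gy whole body, and 24 h later received s.c. tumor cells. Fragments (20-30 mg) from ~1,500 mm3 tumors were then implanted s.c. into irradiated athymic rats. Oral dosing at 0.2 or 1 mg/kg or vehicle ran once daily for 2 weeks from day 0. Tumors were measured with calipers twice weekly (length×width²×0.5). TGI% was taken versus vehicle on day 14 (BxPC-3: day 13), with an unpaired t test on RTV.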

[7] = Minimum concentration at steady state in F344/N JcL-rnu athymic rat at 0.2 mg/kg/day, po measured upto 72 hrs by HPLC-MS/MS analysis; assay type: ADME, organism-based; conditions: in vivo
Procedure, shortened: (§2)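 Steady-state serum levels for repeated oral 0.2 mg/kg daily dosing were simulated from single-dose serum data (female F344/N JcL-rnu rats, four per group, tail-vein sampling to 72 h, HPLC-MS/MS, noncompartmental analysis), not measured directly.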

[8] = system: Calu-6; experiment: Antitumor activity against human Calu-6 cells xenografted in RH-rnu/rnu athymic rat assessed as increased pericyte coverage at 0.2 mg/kg, po administered for 14 days by immunofluorescence staining analysis relative to control; assay type: functional; conditions: time 14 day
Procedure, shortened: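 Calu-6 xenografted athymic rats were randomized at 273-275 mm3 and dosed orally for 2 weeks. Paraffin sections were double-stained with anti-CD31 and Cy3-anti-α-smooth muscle actin. Pericyte-associated endothelial cells were counted in six fields per tumor, with six tumors per group and Dunnett's test.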

[9] = system: A549; experiment: Antitumor activity against human A549 cells xenografted in F344/N Jcl-rnu athymic rat assessed as tumor regression at 1.0 mg/kg, po relative to control
[10] = system: DU-145; experiment: Antitumor activity against human DU-145 cells xenografted in gamma-irradiation induced RH-rnu/rnu athymic rat assessed as tumor growth inhibition at 1.0 mg/kg, po administered once daily for 2 weeks and measured on day 14 relative to control; assay type: functional; conditions: DU-145, light or radiation study, 336 h, read-out: TGI; procedure, shortened: as §1
[11] = system: LoVo; experiment: Antitumor activity against human LoVo cells xenografted in gamma-irradiation induced RH-rnu/rnu athymic rat assessed as tumor growth inhibition at 1.0 mg/kg, po administered once daily for 2 weeks and measured on day 14 relative to control; assay type: functional; conditions: light or radiation study, 336 h, read-out: TGI; procedure, shortened: as §1
[12] = molecular target: Ephrin type-B receptor 2 (Homo sapiens, UniProt P29323); experiment: Inhibition of EphB2 (unknown origin) in presence of ATP
Procedure, shortened: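 Cell-free kinase assay using recombinant tyrosine kinases with 1 μmol/L ATP, run in quadruplicate. IC50 values determined.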

[13] = molecular target: Epidermal growth factor receptor (Homo sapiens, UniProt P00533); experiment: Inhibition of EGFR phosphorylation in serum starved human A-431 cells incubated for 1 hr by immunoblotting analysis; assay type: cell-based
Procedure, shortened: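 Cells starved overnight in basic medium with 0.5% FBS, incubated 1 h with compound or 0.1% DMSO, then stimulated 5 min at 37°C with human recombinant cognate ligand. Receptor immunoprecipitated from lysate and immunoblotted for phosphotyrosine; IC50 by nonlinear regression of percent inhibition, n = 4.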

[14] = system: Calu-6; experiment: Antitumor activity against human Calu-6 cells xenografted in RH-rnu/rnu athymic rat assessed as larger enclosed median lumen area by the halos in tumor by measuring vessel diameter at 0.2 mg/kg, po administered for 14 days by H33342 dye based fluorescence microscopic analysis; assay type: functional; conditions: time 14 day
Procedure, shortened: (§3)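 Calu-6 tumor-bearing athymic rats, three per group, received oral drug at 0.2 or 1 mg/kg or vehicle on days 0-13. They were killed 1 min after i.v. H33342 at 20 mg/kg on day 13. 10 µm cryosections were cut from five tumor levels at least 200 µm apart and examined under UV epifluorescence. The major axis of fluorescent halos around vessels was measured by image analysis, with a Mann-Whitney test.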

[15] = system: Calu-6; experiment: Antitumor activity against human Calu-6 cells xenografted in RH-rnu/rnu athymic rat assessed as increased ratio of enlarged vessels with >100 uM diameter in tumor at 0.2 mg/kg, po administered for 14 days by H33342 dye based fluorescence microscopic analysis relative to control; assay type: functional; conditions: time 14 day; procedure, shortened: as §3
[16] = system: MDA-MB-231; experiment: Antitumor activity against human MDA-MB-231 cells xenografted in gamma-irradiation induced RH-rnu/rnu athymic rat assessed as tumor growth inhibition at 1.0 mg/kg, po administered once daily for 2 weeks and measured on day 14 relative to control; assay type: functional; conditions: MDA-MB-231, light or radiation study, 336 h, read-out: TGI; procedure, shortened: as §1
[17] = system: LS174T; experiment: Antitumor activity against human LS174T cells xenografted in gamma-irradiation induced RH-rnu/rnu athymic rat assessed as tumor growth inhibition at 0.2 mg/kg, po administered once daily for 2 weeks and measured on day 14 relative to control; assay type: functional; conditions: light or radiation study, 336 h, read-out: TGI; procedure, shortened: as §1
[18] = Maximum concentration at steady state in F344/N JcL-rnu athymic rat at 0.2 mg/kg/day, po measured upto 72 hrs by HPLC-MS/MS analysis; assay type: ADME, organism-based; conditions: in vivo; procedure, shortened: as §2
[19] = system: A549; experiment: Antitumor activity against human A549 cells xenografted in F344/N Jcl-rnu athymic rat assessed as reduction in number of CD31-positive cells in viable regions of tumor at 0.04 mg/kg, po administered once daily for 7 days by immunofluorescence staining analysis relative to control; conditions: time 7 day
[20] = system: Calu-6; experiment: Antitumor activity against human Calu-6 cells xenografted in RH-rnu/rnu athymic rat assessed as decrease in capillary permeability in tumor at 0.2 mg/kg, po measured on day 13 by DCE-MRI analysis relative to control; assay type: functional; parameters: scale not given: the % may be the effect or the level left

Mitogen-activated protein kinase 1, sequence (P28482 whole entry): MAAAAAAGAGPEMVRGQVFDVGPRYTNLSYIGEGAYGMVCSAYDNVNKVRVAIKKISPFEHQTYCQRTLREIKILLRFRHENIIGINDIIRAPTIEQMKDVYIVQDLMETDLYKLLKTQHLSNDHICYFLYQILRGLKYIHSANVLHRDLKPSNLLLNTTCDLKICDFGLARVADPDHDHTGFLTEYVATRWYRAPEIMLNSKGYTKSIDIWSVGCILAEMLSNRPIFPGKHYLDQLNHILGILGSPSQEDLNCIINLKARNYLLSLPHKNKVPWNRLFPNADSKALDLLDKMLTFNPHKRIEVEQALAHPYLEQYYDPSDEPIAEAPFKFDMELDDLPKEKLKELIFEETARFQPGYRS
Mitogen-activated protein kinase 3, sequence (P27361 whole entry): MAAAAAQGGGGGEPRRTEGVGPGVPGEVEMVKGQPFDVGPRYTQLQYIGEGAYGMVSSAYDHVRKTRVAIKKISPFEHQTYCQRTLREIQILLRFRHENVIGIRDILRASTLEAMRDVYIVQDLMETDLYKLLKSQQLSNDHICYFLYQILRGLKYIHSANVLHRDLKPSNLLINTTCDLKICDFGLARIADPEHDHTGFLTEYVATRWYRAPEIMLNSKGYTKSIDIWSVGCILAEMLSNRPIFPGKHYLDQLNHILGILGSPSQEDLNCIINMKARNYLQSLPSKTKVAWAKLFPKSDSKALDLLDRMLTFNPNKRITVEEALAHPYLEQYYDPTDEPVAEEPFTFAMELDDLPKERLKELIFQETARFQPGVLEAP
Ephrin type-B receptor 2, sequence (P29323 whole entry): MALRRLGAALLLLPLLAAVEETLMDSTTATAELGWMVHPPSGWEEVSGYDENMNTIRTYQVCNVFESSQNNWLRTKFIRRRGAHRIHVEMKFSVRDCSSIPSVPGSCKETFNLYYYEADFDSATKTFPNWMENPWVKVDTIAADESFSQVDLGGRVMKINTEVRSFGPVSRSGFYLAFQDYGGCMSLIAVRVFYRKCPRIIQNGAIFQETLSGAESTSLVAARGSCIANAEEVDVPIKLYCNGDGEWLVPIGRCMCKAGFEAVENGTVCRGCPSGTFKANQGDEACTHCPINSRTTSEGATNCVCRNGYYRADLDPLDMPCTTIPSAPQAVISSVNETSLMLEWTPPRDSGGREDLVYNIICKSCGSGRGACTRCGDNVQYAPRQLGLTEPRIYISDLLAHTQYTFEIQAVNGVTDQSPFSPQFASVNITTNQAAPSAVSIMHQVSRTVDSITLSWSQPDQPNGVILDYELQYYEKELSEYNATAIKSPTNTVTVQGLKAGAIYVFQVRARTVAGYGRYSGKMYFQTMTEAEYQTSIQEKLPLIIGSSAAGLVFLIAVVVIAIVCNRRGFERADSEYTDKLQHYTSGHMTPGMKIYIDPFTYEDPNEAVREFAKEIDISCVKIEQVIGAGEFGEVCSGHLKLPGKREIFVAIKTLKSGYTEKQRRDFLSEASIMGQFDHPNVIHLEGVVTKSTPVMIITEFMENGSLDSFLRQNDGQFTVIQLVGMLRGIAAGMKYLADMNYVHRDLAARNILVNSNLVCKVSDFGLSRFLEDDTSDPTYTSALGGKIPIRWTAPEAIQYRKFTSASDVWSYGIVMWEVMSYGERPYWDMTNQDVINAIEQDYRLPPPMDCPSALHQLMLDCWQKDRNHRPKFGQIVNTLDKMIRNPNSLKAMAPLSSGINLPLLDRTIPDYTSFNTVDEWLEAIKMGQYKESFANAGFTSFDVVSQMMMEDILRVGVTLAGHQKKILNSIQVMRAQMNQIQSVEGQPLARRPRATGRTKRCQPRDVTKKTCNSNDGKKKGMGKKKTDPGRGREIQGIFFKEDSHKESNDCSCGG
Epidermal growth factor receptor, sequence (P00533 whole entry): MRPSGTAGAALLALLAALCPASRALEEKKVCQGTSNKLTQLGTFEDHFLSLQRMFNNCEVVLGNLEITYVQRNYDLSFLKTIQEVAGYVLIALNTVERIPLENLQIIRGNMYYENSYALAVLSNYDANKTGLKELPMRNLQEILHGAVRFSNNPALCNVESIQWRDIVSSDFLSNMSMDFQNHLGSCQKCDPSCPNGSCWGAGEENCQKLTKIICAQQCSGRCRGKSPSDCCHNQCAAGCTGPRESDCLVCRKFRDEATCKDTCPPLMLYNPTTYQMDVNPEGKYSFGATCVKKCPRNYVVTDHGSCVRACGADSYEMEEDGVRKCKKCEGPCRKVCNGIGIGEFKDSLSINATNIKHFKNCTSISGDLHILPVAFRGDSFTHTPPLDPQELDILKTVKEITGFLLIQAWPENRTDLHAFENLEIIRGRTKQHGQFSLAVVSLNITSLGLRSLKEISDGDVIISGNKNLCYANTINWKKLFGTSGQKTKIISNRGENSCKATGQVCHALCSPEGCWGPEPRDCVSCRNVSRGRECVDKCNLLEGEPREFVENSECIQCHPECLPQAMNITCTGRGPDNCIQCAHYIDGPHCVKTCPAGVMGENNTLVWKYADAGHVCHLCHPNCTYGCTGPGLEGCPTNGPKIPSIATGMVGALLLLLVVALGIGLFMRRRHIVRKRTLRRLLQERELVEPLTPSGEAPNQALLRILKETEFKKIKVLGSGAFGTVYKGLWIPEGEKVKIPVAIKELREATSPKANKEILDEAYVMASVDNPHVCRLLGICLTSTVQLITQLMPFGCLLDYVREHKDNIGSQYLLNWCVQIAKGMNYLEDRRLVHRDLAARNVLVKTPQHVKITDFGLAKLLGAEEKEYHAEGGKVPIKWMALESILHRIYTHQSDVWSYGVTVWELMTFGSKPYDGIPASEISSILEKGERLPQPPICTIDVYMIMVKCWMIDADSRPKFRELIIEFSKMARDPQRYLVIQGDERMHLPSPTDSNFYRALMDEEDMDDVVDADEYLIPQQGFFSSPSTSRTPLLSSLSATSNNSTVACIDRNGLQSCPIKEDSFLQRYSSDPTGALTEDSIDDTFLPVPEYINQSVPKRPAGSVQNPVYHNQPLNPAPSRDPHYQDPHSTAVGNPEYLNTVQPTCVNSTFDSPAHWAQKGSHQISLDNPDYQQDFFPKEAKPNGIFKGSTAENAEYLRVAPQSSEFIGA

SMILES: COc1cc2nccc(Oc3ccc(NC(=O)Nc4cc(C)on4)c(Cl)c3)c2cc1OC [TIVOZANIB]
- inhibition [1]: inactive
- inhibition in vivo at 1 mg/kg [2]: 95.9%
- Activity [3]: 20.7%
- IC50 [4]: 0.18 nM
- Activity [5]: Active
- inhibition in vivo at 1 mg/kg [6]: 93.5%
- Cminss [7]: 22.2 ng/mL
- Activity [8]: 29.6%
- tumor regression % at 1 mg/kg [9]: 33%
- inhibition in vivo at 1 mg/kg [10]: > 100%
- inhibition in vivo at 1 mg/kg [11]: > 100%
- IC50 [12]: 24 nM
- IC50 [13]: Not Determined(Insoluble)
- Activity [14]: 57.9 um
- Activity [15]: 24.3%
- inhibition in vivo at 1 mg/kg [16]: > 100%
- inhibition in vivo at 0.2 mg/kg [17]: 85.7%
- Cmax [18]: 124 ng/mL
- Activity [19]: 15.7%
- Activity [20]: 45%
